From PubChem
Apaf1 activ: activators of human Apaf-1 apoptosome, primary screen, biochemical, DEVD-Rh110 fluorescence, uHTS | Apoptotic protease-activating factor 1 (Homo sapiens), O14727 | Apaf-1 apoptosome caspase-3 activation; stronger effect = lower value | activity change, negative = activation, % at 20 µM | hit rate 0.31% among 330,000 | AID 489031, 2010;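 active = activity change at or below -40% at 20 µM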
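Schedule: 30 min preincubation, 50 min reaction, room temperature / System: biochemical Apaf-1 apoptosome reconstitution / Medium: 20 mM HEPES pH 7.5 with CHAPS, BSA / Evaluation: Caspase-3 cleavage activity downstream of Apaf-1 activation / Detection: Caspase-3-released Rh110 fluorescence, 540 nm emission, 480 nm excitation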
Rh110 act interf: Rh110 fluorescence interference by putative Apaf-1 activators, confirmation, artefact control for Apaf-1 activator project, biochemical, 20 µM | shares compounds with Apaf1 activ | quenched caspase reaction, Ex480/Em540 | fluorescence interference (activity change), % at 20 µM, hits read low | 980 tested, under 10 active | AID 504616, 2011;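 active = mean activity change at or below -40% when tested at 20 µM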
Apaf-1 act conf: Apaf-1 activators, single-dose retest, confirmation, biochemical, fluorescence, DEVD-Rh110, 20 µM. shares compounds with Apaf1 activ. reconstituted apoptosome caspase-3 activity; stronger effect = lower value. activity change, negative = activation, % at 20 µM. hit rate 5% among 980. AID 504617, 2011;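 active = mean activity change at or below -40%, meaning activation of 40% or more, at 20 µM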
Apaf1 act interf: fluorescence interference of Apaf-1 activator hits, dose response, artefact control for Apaf-1 activator project; shares compounds with Apaf1 activ; fluorescence interference counterscreen, Apaf-1 activator assay; EC50, µM; 55 tested, under 10 active; call rule not given here
* = called active by the depositor; · = no result given. Only a sample is shown.

SMILES	Apaf1 activ	Rh110 act interf	Apaf-1 act conf	others
Oc1cccc2c(NC(=S)Nc3ccc(SC(F)F)cc3)cccc12	53.2	·	·
CCN1CCN(c2ccc(S(=O)(=O)N3CCOCC3)cc2NC(=O)CC(C)C)CC1	50.1	·	·
COCCCC1CCN(Cc2nc(-c3ccccc3)no2)CC1	-50.8*	6.6	11.0
CCOC(=O)C1CCCN(C2=C(NS(=O)(=O)c3ccc(Br)cc3)C(=O)c3ccccc3C2=O)C1 (stereo not drawn)	67.0	·	·	Apaf1 act interf=>100
O=C1O/C(=C\C(=O)N2CCOCC2)c2ccccc21	-141.0*	2.1	0.3
COc1ccc(NC(=O)CN(C)C(=O)C2CSC3(C)CCC(=O)N23)cc1 (stereo not drawn)	42.7	·	·
COCCCn1c(=O)c2sccc2n(Cc2ccccc2C)c1=O	60.1	·	·
CC1=CC(C)(C)NC(=S)N1C(C)c1ccccc1 (stereo not drawn)	-56.1*	-1.4	15.6
CCN(CC)C(=O)C1CCCN(C(=O)Nc2ccc3nsnc3c2)C1 (stereo not drawn)	70.9	·	·
CCOCCCNc1nc2nc3ccc(C)cn3c(=O)c2cc1C(=O)NCC1CCCO1 (stereo not drawn)	-69.0*	-0.6	11.0
C=CC(=C)CC(NC)c1ccccc1 (stereo not drawn)	-48.0*	5.5	1.1
CC(C)(C)NC(=O)C[C@H]1C[C@H](C(=O)N2CCOCC2)[C@@]2(CCC3CCCC3)c3[nH]c4ccc(Cl)cc4c3CCN2C1=O	44.3	·	·
COc1cc(-c2c(C#N)c(=O)[nH]c3c2c(C)nn3-c2ccccc2)ccc1O	42.1	·	·
O=C1c2ccccc2C(=O)C1(O)O	68.0	·	·
COc1ccc(-c2cc(C(F)(F)F)n3ncc(C(=O)NCC4CCCO4)c3n2)cc1OC (stereo not drawn)	-495.9*	·	·
CCOC(=O)c1c(C)c(C(=O)NCC2CCCO2)c(C)n1C (stereo not drawn)	-58.6*	-1.6	11.1
CC[C@@H](C)[C@@H]1CN([C@@H](C)CN2CCC[C@H]2CN2C(N)=NC[C@@H]2Cc2ccccc2)C(=N)N1CCCC1CCCC1	61.6	·	·
CN(C)CCN(C(=O)c1ccc2c(c1)CCCC2)c1nc2cc3c(cc2s1)OCCO3	43.6	·	·
Clc1ccc(C2=Nn3c(nnc3-c3n[nH]c4c3CCC4)SC2)cc1Cl	42.9	·	·
CC(=O)Nc1ccc(CN2CCc3c([nH]c4ccccc34)C2C(C)(C)C)cc1 (stereo not drawn)	-55.2*	8.7	14.9
O/N=C(\c1ccccn1)C1CC1c1ccccc1 (stereo not drawn)	-63.3*	15.7	14.6
CN(Cc1c(F)cccc1Cl)c1nnnn1-c1ccccc1	-63.5*	7.7	8.6
CCOc1cccc(-c2cc(=O)[nH][nH]2)c1	43.9	·	·
Cc1[nH]n(-c2ccccc2)c(=O)c1N=Nc1cccc(S(=O)(=O)N2CCOCC2)c1	45.7	·	·
CCOC(=O)C1CCCN(C(=O)c2cc(S(=O)(=O)N3CCCCCC3)ccc2OC)C1 (stereo not drawn)	49.1	·	·
SMILES	Apaf1 activ	Rh110 act interf	Apaf-1 act conf	others
COc1ccc(OC)c(S(=O)(=O)Oc2ccc(N)c3ccccc23)c1	68.7	·	·
CCCCN1CC[C@H]2C=CC[C@@H](C(=O)N3CCOCC3)[C@H]2C1=O	-437.1*	·	·
CCN(CC)CCN(C(=O)c1ccc2c(c1)CCCC2)c1nc2ccc(C)cc2s1	51.5	·	·
[O-][n+]1c2ccccc2cc2ccccc21	-386.1*	-8.7	8.8
COC(=O)/C(=C/Nc1ccc(O)cc1)[N+](=O)[O-]	91.2	·	·
Cn1nc(-c2ccc(Cl)cc2)c2cc(C(=O)NCCCN3CCCC3)sc21	49.2	·	·
COc1cc(/C=C2/C(=O)N(c3ccccc3)N=C2C)ccc1OS(=O)(=O)c1ccccc1	95.0	·	·
Cc1cc(NC(=O)c2cccc(S(=O)(=O)N3CCOCC3)c2)no1	-49.7*	2.4	9.1
C#CCOCCOCCOCCNc1nc(N2CCN(C(=O)CCCCCCCCCCNC(=O)[C@H](CCCCN)n3cc(CCCC(=O)O)nn3)CC2)nc(N2CCN(C(=O)CCCCCCCCCCNC(=O)[C@H](CCCN=C(N)N)n3cc(C[C@@H](C)CC)nn3)CC2)n1	76.2	·	·
Cc1cc2c(N)cccc2nn1	96.8	·	·
C#CCOCCOCCOCCNc1nc(N2CCN(C(=O)[C@H]([C@@H](C)CC)n3cc([C@@H](N)CO)nn3)CC2)nc(N2CCN(C(=O)[C@H](Cc3cc4ccccc4[nH]3)n3cc([C@@H](N)C(C)CC)nn3)CC2)n1 (stereo partly drawn)	47.9	·	·
CCN(CC)CCOC(=O)c1ccc(NC(=O)CCCN2C(=O)/C(=C\c3cccs3)SC2=S)cc1	59.9	·	·
O=C(Nc1ccccc1)N1CCC(C(=O)N2CCN(S(=O)(=O)c3cccc(F)c3)CC2)CC1	-50.5*	9.4	9.0
COc1ccc(CCNC(=O)C(=O)NCC2CCCN2S(=O)(=O)c2ccc(OC)cc2)cc1 (stereo not drawn)	61.1	·	·
Cc1ccc(-n2nc3ccc(N)cc3n2)c(C)c1	68.1	·	·
CC(=O)N1CCc2cc(Br)cc(S(=O)(=O)NCCCN3CCCC(C)C3)c21 (stereo not drawn)	-40.5*	-5.0	12.5
Cc1cccc(CN2C(=O)/C(=C\c3ccc(C(=O)NCCCN4CCN(C)CC4)cc3)Oc3ccccc32)c1	52.5	·	·
CC(C)OCCCNC1=C(Cl)C(=O)c2ccccc2C1=O	52.8	·	·
Cc1ccc(C)c(NC(=S)NCCN(C2CCCCC2)C2CCCC2)c1	-73.1*	-1.3	12.6
C[C@@H](CN1C2=NC[C@H](Cc3ccccc3)N2C[C@H]1Cc1ccc(O)cc1)NC(=O)CCC1CCCCC1	40.7	·	·
CCN(CC)c1ccc(NC(=O)c2cnn(CC)c2)cc1	-54.6*	6.7	11.0
COc1cc(/C=N/NC(=O)c2ccncc2)ccc1O	8.8	·	·
NC1=NC[C@H](c2ccccc2)N1CCc1cc(C(F)(F)F)cc(C(F)(F)F)c1	54.3	·	·
C#CCOCCOCCOCCNc1nc(N2CCN(C(=O)CCCCCCCCCCNC(=O)[C@H]([C@@H](C)CC)n3cc(CCCCN=C(N)N)nn3)CC2)nc(N2CCN(C(=O)CCCCCCCCCCNC(=O)[C@H](CCCCN)n3cc(C)nn3)CC2)n1	73.2	·	·
Cc1[nH]n(-c2ccccc2)c(=O)c1C(C[N+](=O)[O-])c1ccc(F)cc1 (stereo not drawn)	93.8	·	·
SMILES	Apaf1 activ	Rh110 act interf	Apaf-1 act conf	others
O=C(N/N=C/c1c(F)cccc1Cl)C1CC1	-141.5*	-3.9	7.8
COc1ccc(Cl)cc1C(=O)OCC(=O)NC1CCCC(C)C1C (stereo not drawn)	-41.4*	11.9	15.5
Cc1cccnc1NC(=O)c1ccc(OCC2CCCO2)cc1 (stereo not drawn)	54.3	·	·
COc1cccc2cc(C(=O)NCc3ccc(Cl)cc3)c(=N)oc12	41.6	·	·
CCOc1cc2[nH]c(=O)n(CCCCC(=O)NCc3ccco3)c(=O)c2cc1OCC	-190.1*	-2.1	8.0
C=CCc1cccc(/C=N/NC(=O)CNc2cccc3ccccc23)c1O	96.4	·	·
Cc1ccccc1N=Cc1cccc(O)c1O	73.8	·	·
CC(C)[C@H](N)C(=O)OCCOCn1cnc2c(=O)[nH]c(N)nc21	-6.6	·	·
Cc1ccc(C2(C)NC(=O)N(CC(=O)Nc3ccc4[nH]c(=O)[nH]c4c3)C2=O)cc1 (stereo not drawn)	-58.2*	11.7	-4.7
CC1=NN(c2ccc(Br)cc2)C(=O)/C1=C/c1ccc(-c2ccccc2C(=O)O)o1	77.6	·	·
CC(=O)c1ccc(OCC(O)CN2CCN(Cc3ccc4c(c3)OCO4)CC2)cc1 (stereo not drawn)	-0.2	·	·
